Test [1] concerns the target T1, Vasopressin V2 receptor (Homo sapiens, UniProt P30518). As to the kind of experiment: Inhibition of 1 nM AVP-induced cAMP accumulation in cells expressing human vasopressin V2 receptor. It counts as functional. Put shortly:
(§1)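 HEK-293 cells expressing human receptor stimulated with 1 nM AVP; antagonism read as change in intracellular Ca2+ (V1a) or cAMP accumulation (V2).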

In test [2] the target is T1, Vasopressin V2 receptor. The experiment in a line: Inhibition of [3H]AVP binding to recombinant human vasopressin V2 receptor. An outline of the steps:
(§2)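 Competition binding on membranes from HEK-293 cells transfected with recombinant human V1a or V2 receptor; Ki values reported in nM.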

Test [3] has as its target T2, Vasopressin V1a receptor (Homo sapiens, UniProt P37288). As to the kind of experiment: Inhibition of 1 nM AVP-induced calcium mobilisation in cells expressing human vasopressin V1a receptor. Put shortly:
as §1
For orientation: Calcium assays in cells follow changes in intracellular calcium, usually with a dye or a luminescent sensor.
Target sequence in this assay (P37288 whole entry): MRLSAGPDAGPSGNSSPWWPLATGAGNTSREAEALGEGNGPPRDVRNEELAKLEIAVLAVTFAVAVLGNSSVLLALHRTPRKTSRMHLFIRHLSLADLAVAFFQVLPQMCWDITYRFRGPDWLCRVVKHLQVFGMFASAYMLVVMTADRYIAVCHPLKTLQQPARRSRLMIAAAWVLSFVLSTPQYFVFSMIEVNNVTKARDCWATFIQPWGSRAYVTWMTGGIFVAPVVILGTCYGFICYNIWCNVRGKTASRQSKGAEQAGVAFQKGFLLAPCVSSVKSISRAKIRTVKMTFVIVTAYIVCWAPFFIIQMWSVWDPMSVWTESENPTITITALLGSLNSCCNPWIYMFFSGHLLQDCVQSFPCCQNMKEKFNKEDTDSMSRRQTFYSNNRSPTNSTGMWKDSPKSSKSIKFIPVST

The target in test [4] is T2, Vasopressin V1a receptor. As to the kind of experiment: Inhibition of [3H]AVP binding to recombinant human vasopressin V1a receptor. Put shortly:
as §2
Target sequence in this assay (P37288 whole entry): as above

Test [5] deals with T2, Vasopressin V1a receptor. As to the kind of experiment: Inhibition of [3H]AVP binding to recombinant human vasopressin V1a receptor at 100 nM.
Target sequence in this assay (P37288 whole entry, looked up): as the sequence (P37288 whole entry) above
In test [6] the target is T2, Vasopressin V1a receptor. As to the kind of experiment: Inhibition of [3H]AVP binding to recombinant human vasopressin V1a receptor at 1000 nM.
Target sequence in this assay (P37288 whole entry, looked up): as the sequence (P37288 whole entry) above

T1 sequence (P30518 whole entry): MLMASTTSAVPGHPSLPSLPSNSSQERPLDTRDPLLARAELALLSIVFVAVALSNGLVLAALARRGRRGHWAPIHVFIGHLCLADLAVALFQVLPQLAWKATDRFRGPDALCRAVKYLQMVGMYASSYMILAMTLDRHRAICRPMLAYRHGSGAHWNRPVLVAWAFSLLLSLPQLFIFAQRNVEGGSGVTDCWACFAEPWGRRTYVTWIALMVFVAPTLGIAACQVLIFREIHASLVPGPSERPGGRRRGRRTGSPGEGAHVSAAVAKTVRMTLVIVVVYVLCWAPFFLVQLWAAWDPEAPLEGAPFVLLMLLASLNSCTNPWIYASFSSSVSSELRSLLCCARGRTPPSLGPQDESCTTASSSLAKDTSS

One may read the Ki as the equilibrium dissociation constant of an inhibitor or competing ligand from its target. `O=C(Nc1ccc(C(=O)N2C[C@H]3COCCN3Cc3ccccc32)c(Cl)c1)c1ccc(F)cc1-c1ccccc1`: the Ki on Vasopressin V2 receptor [1] is 2 nM; at Vasopressin V2 receptor [2], 1.9 nM; on Vasopressin V1a receptor [3], 700 nM; at Vasopressin V1a receptor [4], “Not Active”.

A word on the inhibition: it is the percentage by which the read-out fell short of the control. For `O=C(Nc1ccc(C(=O)N2C[C@H]3COCCN3Cc3ccccc32)cc1)c1ccccc1-c1ccccc1`, the results for the Ki on Vasopressin V2 receptor [1] and at Vasopressin V2 receptor [2] were 16 nM and 3.7 nM, respectively. The inhibition on Vasopressin V1a receptor [5] amounted to 69%.

With `O=C(Nc1ccc(C(=O)N2C[C@H]3COCCN3Cc3ccccc32)c(Cl)c1)c1cc(F)ccc1-c1ccccc1`, the Ki was 12 nM on Vasopressin V2 receptor [1], 11 nM on Vasopressin V2 receptor [2] and 6400 nM at Vasopressin V1a receptor [3]. At Vasopressin V1a receptor [6], the inhibition worked out at 62%.

As to `COc1cccc(-c2ccccc2C(=O)Nc2ccc(C(=O)N3C[C@H]4COCCN4Cc4ccccc43)c(Cl)c2)c1`, the inhibitory constant (Ki) was 2 nM at Vasopressin V2 receptor [1], 3.7 nM at Vasopressin V2 receptor [2], 3400 nM at Vasopressin V1a receptor [3] and “Not Active” on Vasopressin V1a receptor [4].

`O=C(Nc1ccc(C(=O)N2CC3CSCCN3Cc3ccccc32)c(Cl)c1)c1ccccc1-c1ccccc1` (centres undefined): the Ki came to 11 nM at Vasopressin V2 receptor [2] and 490 nM at Vasopressin V1a receptor [4].

`O=C(Nc1ccc(C(=O)N2CC3CSCCN3Cc3ccccc32)cc1)c1ccccc1-c1ccccc1` (centres undefined): the Ki at Vasopressin V1a receptor [3] was determined as 8000 nM; on Vasopressin V1a receptor [4] it was 49 nM.

For the molecule `O=C(Nc1ccc(C(=O)N2C[C@H]3COCCN3Cc3ccccc32)c(Cl)c1)c1ccccc1-c1cccc(O)c1`, the inhibition constant (Ki) at Vasopressin V2 receptor [1] is 20 nM; at Vasopressin V2 receptor [2] it was 5 nM; at Vasopressin V1a receptor [3], 11000 nM; at Vasopressin V1a receptor [4], “Not Active”.

With `Cc1ccc(F)cc1C(=O)Nc1ccc(C(=O)N2Cc3cccn3Cc3ccccc32)c(Cl)c1` [LIXIVAPTAN], the Ki is 23 nM at Vasopressin V2 receptor [1], 2.3 nM on Vasopressin V2 receptor [2], 6000 nM on Vasopressin V1a receptor [3] and 44 nM on Vasopressin V1a receptor [4].

`O=C(Nc1ccc(C(=O)N2CC3CSCCN3Cc3ccccc32)c(F)c1)c1ccccc1-c1ccccc1` (centres undefined): the inhibitory constant (Ki) on Vasopressin V2 receptor [2] is 10 nM; on Vasopressin V1a receptor [4], “Not Active”.

On to `O=C(Nc1ccc(C(=O)N2C[C@H]3COCCN3Cc3ccccc32)c(Cl)c1)c1ccccc1-c1ccc(O)cc1`, for which the Ki is 11 nM on Vasopressin V2 receptor [1], 4.2 nM on Vasopressin V2 receptor [2], 4200 nM at Vasopressin V1a receptor [3] and “Not Active” on Vasopressin V1a receptor [4].

As to `O=C(Nc1ccc(C(=O)N2CC3CSCCN3Cc3ccc(F)cc32)cc1)c1ccccc1-c1ccccc1` (centres undefined), the Ki at Vasopressin V2 receptor [2] is 9 nM; on Vasopressin V1a receptor [4], “Not Active”.

Regarding `O=C(Nc1ccc(C(=O)N2CC3CS(=O)(=O)CCN3Cc3ccccc32)cc1)c1ccccc1-c1ccccc1` (centres undefined), the Ki on Vasopressin V2 receptor [1] was 40 nM; at Vasopressin V2 receptor [2], 65 nM; at Vasopressin V1a receptor [3], 1400 nM; on Vasopressin V1a receptor [4], “Not Active”.

Turning to `O=C(Nc1ccc(C(=O)N2CC3CSCCN3Cc3ccccc32)c(O)c1)c1ccccc1-c1ccccc1` (centres undefined), the values for the Ki on Vasopressin V2 receptor [2] and at Vasopressin V1a receptor [4] were 3.2 nM and 110 nM, respectively.

On to `O=C(Nc1ccc(C(=O)N2CC3COCCN3Cc3ccccc32)c(Cl)c1)c1ccccc1-c1ccccc1` (single isomer, unassigned), for which the inhibitory constant (Ki) on Vasopressin V2 receptor [1] came to 170 nM; on Vasopressin V2 receptor [2] it was 15 nM; at Vasopressin V1a receptor [3] it was 14000 nM; on Vasopressin V1a receptor [4] it was 640 nM.

`O=C(Nc1ccc(C(=O)N2CC3CSCCN3Cc3cccc(Cl)c32)cc1)c1ccccc1-c1ccccc1` (centres undefined): the results for the Ki on Vasopressin V2 receptor [2] and at Vasopressin V1a receptor [4] were 10 nM and “Not Active”, respectively.

As to `O=C(Nc1ccc(C(=O)N2CC3CSCCN3Cc3ccc(F)c(F)c32)cc1)c1ccccc1-c1ccccc1` (centres undefined), the values for the Ki at Vasopressin V2 receptor [2] and at Vasopressin V1a receptor [4] were 18 nM and “Not Active”, respectively.

In the case of `O=C(Nc1ccc(C(=O)N2C[C@H]3COCCN3Cc3ccccc32)c(Cl)c1)c1cc(O)ccc1-c1ccccc1`, the Ki was 70 nM at Vasopressin V2 receptor [1], 13 nM at Vasopressin V2 receptor [2], 1900 nM on Vasopressin V1a receptor [3] and “Not Active” at Vasopressin V1a receptor [4].

For the molecule `O=C(Nc1ccc(C(=O)N2C[C@H]3COCCN3Cc3ccccc32)c(Cl)c1)c1ccc(O)cc1-c1ccccc1`, the Ki was determined as 1600 nM on Vasopressin V1a receptor [3] and 30 nM on Vasopressin V1a receptor [4].

On to `O=C(Nc1ccc(C(=O)N2C[C@H]3CSCCN3Cc3ccccc32)cc1)c1ccccc1-c1ccccc1`, for which the Ki was 1400 nM at Vasopressin V1a receptor [3] and 84 nM on Vasopressin V1a receptor [4].

`Cc1ccc2c(c1)N(C(=O)c1ccc(NC(=O)c3ccccc3-c3ccccc3)cc1)CC1CSCCN1C2` (centres undefined): the Ki on Vasopressin V2 receptor [1] was 23 nM; on Vasopressin V2 receptor [2], 8 nM; on Vasopressin V1a receptor [3], 14000 nM; at Vasopressin V1a receptor [4], 18 nM.

Consider `O=C(Nc1ccc(C(=O)N2CC3CSCCN3Cc3ccccc32)c(Cl)c1)c1cc(F)ccc1-c1ccccc1` (centres undefined), for which the Ki was 70 nM at Vasopressin V2 receptor [1], 37 nM on Vasopressin V2 receptor [2], 14000 nM at Vasopressin V1a receptor [3] and “Not Active” at Vasopressin V1a receptor [4].

As to `COc1ccc(C(=O)Nc2ccc(C(=O)N3C[C@H]4COCCN4Cc4ccccc43)c(Cl)c2)c(-c2ccccc2)c1`, the Ki at Vasopressin V2 receptor [1] is 5 nM; on Vasopressin V2 receptor [2], 4.2 nM; on Vasopressin V1a receptor [3] it was 1300 nM; at Vasopressin V1a receptor [4], “Not Active”.

As for `O=C(Nc1ccc(C(=O)N2C[C@H]3COCCN3Cc3ccccc32)c(Cl)c1)c1ccccc1-c1ccccc1`, the Ki at Vasopressin V2 receptor [1] came out at 4 nM; at Vasopressin V2 receptor [2], 0.9 nM; on Vasopressin V1a receptor [3], 600 nM; at Vasopressin V1a receptor [4] it was 24 nM.

Regarding `Cc1ccc(F)cc1C(=O)Nc1ccc(C(=O)N2CC3CSCCN3Cc3ccccc32)c(Cl)c1` (centres undefined), the Ki was 300 nM on Vasopressin V2 receptor [1], 60 nM on Vasopressin V2 receptor [2], 14000 nM at Vasopressin V1a receptor [3] and “Not Active” on Vasopressin V1a receptor [4].

Consider `O=C(Nc1ccc(C(=O)N2C[C@@H]3CSCCN3Cc3ccccc32)cc1)c1ccccc1-c1ccccc1`, for which the Ki on Vasopressin V1a receptor [3] was 1300 nM; on Vasopressin V1a receptor [4], 290 nM.

For the molecule `COc1ccc(-c2ccccc2C(=O)Nc2ccc(C(=O)N3C[C@H]4COCCN4Cc4ccccc43)c(Cl)c2)cc1`, the Ki at Vasopressin V2 receptor [1] was 3 nM; at Vasopressin V2 receptor [2], 2.8 nM; at Vasopressin V1a receptor [3], 1900 nM; on Vasopressin V1a receptor [4], “Not Active”.

For `O=C(Nc1ccc(C(=O)N2CC3CSCCN3Cc3ccccc32)c(Cl)c1)c1ccc(F)cc1-c1ccccc1` (centres undefined), the Ki was 3.7 nM at Vasopressin V2 receptor [2] and 410 nM on Vasopressin V1a receptor [4].

`Cc1ccc(F)cc1C(=O)Nc1ccc(C(=O)N2C[C@H]3COCCN3Cc3ccccc32)c(Cl)c1`: the Ki on Vasopressin V2 receptor [1] turned out to be 12 nM; at Vasopressin V2 receptor [2] it was 2.8 nM; on Vasopressin V1a receptor [3], 2000 nM; at Vasopressin V1a receptor [4] it was 100 nM.

`O=C(Nc1ccc(C(=O)N2C[C@H]3CSCCN3Cc3ccccc32)c(Cl)c1)c1ccccc1-c1ccccc1`: the Ki worked out at 17 nM on Vasopressin V2 receptor [1], 3.7 nM at Vasopressin V2 receptor [2], 14000 nM on Vasopressin V1a receptor [3] and 250 nM on Vasopressin V1a receptor [4].

For the molecule `COc1cc(NC(=O)c2ccccc2-c2ccccc2)ccc1C(=O)N1CC2CSCCN2Cc2ccccc21` (centres undefined), the inhibition constant Ki is 15 nM at Vasopressin V2 receptor [2] and “Not Active” at Vasopressin V1a receptor [4].

On to `Cc1cc(NC(=O)c2ccccc2-c2ccccc2)ccc1C(=O)N1CC2CSCCN2Cc2ccccc21` (centres undefined), for which the Ki on Vasopressin V2 receptor [2] was 10 nM; on Vasopressin V1a receptor [4], “Not Active”.

For `COc1ccc(-c2ccccc2)c(C(=O)Nc2ccc(C(=O)N3C[C@H]4COCCN4Cc4ccccc43)c(Cl)c2)c1`, the Ki on Vasopressin V2 receptor [2] is 17 nM; on Vasopressin V1a receptor [4], “Not Active”.
